Each block holds one compound with its values, some of them ahead of it. The source made the active and inactive calls. The calls are words filed in the database; no cut-off is given here.
Legend:
Klebsiella pneumoniae = test: Growth inhibition of multidrug-resistant Klebsiella pneumoniae ATCC 700603 at 32 ug/ml after 18 hrs; assay type: functional; settings: ATCC 700603, 18 h, read-out: GI
Summary of the method: (§1)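 Mid-log cultures in cation-adjusted Mueller Hinton broth were added at 5×10^5 CFU/mL to wells at a final compound concentration of 32 μg/mL. Plates stood at 37 °C for 18 h. Growth was read by OD600, and % inhibition was computed against media-only and untreated-bacteria controls.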

Staphylococcus aureus = test: Growth inhibition of methicillin-resistant Staphylococcus aureus ATCC 43300 at 32 ug/ml after 18 hrs; assay type: functional; settings: ATCC 43300, 18 h, read-out: GI; summary of the method: as §1
Candida albicans = test: Growth inhibition of Candida albicans ATCC 90028 at 32 ug/ml after 24 hrs by OD530 light-scattering microspectrophotometric method; settings: ATCC 90028, 24 h, read-out: GI
Pseudomonas aeruginosa = test: Growth inhibition of Pseudomonas aeruginosa ATCC 27853 at 32 ug/ml after 18 hrs; assay type: functional; settings: ATCC 27853, 18 h, read-out: GI
Summary of the method: (§2)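 Mid-log cultures were prepared as above and seeded at 5×10^5 CFU/mL with compound at a final 32 μg/mL, then held static at 37 °C for 18 h. Growth was read as OD600. Percent inhibition was calculated against media-only and bacteria-only controls on the same plate.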

Escherichia coli = test: Growth inhibition of Escherichia coli ATCC 25922 at 32 ug/ml after 18 hrs; assay type: functional; settings: ATCC 25922, 18 h, read-out: GI; summary of the method: as §2
Cryptococcus neoformans = test: Growth inhibition of Cryptococcus neoformans H99 ATCC 208821 at 32 ug/ml after 24 hrs by resazurin dye-based microspectrophotometric assay; assay type: functional; settings: var. grubii H99 ATCC 208821, 24 h, read-out: GI
Summary of the method: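 Yeasts were grown 3 days on YPD agar at 30 °C, suspended from five colonies and diluted in YNB broth to a final 2.5×10^3 CFU/mL. Compound at a final 32 μg/mL; incubated 24 h at 35 °C without shaking. C. albicans was read at OD530. C. neoformans was read as OD600–570 after resazurin (0.001% final) and a further 2 h at 35 °C. Fluconazole was the standard.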

Acinetobacter baumannii = test: Growth inhibition of Acinetobacter baumannii ATCC 19606 at 32 ug/ml after 18 hrs; assay type: functional; settings: ATCC 19606 = CIP 70.34 = JCM 6841, 18 h, read-out: GI; summary of the method: as §2
[1] = Hemolytic activity against human RBC at 0.39 uM after 1 hr by Drabkin's assay relative to control; assay type: ADME, cell-based, Erythrocyte; settings: human red blood cells (erythrocytes), read-out: Activity
[2] = Hemolytic activity against human RBC at 1.56 uM after 1 hr by Drabkin's assay relative to control; assay type: ADME, cell-based, Erythrocyte; settings: human red blood cells (erythrocytes), read-out: Activity
Erythrocyte = test: Hemolytic activity against human RBC after 1 hr by Drabkin's assay; assay type: ADME, cell-based
[3] = Hemolytic activity against human RBC at 3.125 uM after 1 hr by Drabkin's assay relative to control; assay type: ADME, cell-based, Erythrocyte; settings: human red blood cells (erythrocytes), read-out: Activity
[4] = Hemolytic activity against human RBC at 50 uM after 1 hr by Drabkin's assay relative to control; assay type: ADME, cell-based, Erythrocyte; settings: human red blood cells (erythrocytes), read-out: Activity
Lipid bilayer = test: Induction of pore formation in POPC vesicles at 20 uM after 3 hrs by carboxyfluorescein dye leakage assay; settings: in the assay text read “after 3 mins” for “after 3 hrs”
Summary of the method: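 POPC or DOPC liposomes were hydrated in 10 mM HEPES, 100 mM KCl, pH 7.4, containing 50 mM carboxyfluorescein. Size was checked by dynamic light scattering, and vesicles were used at 2.2×10^10 per mL. Peptide at 20 μM was equilibrated with vesicles for 3 min, and dye leakage was measured.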

[5] = Hemolytic activity against human RBC at 100 uM after 1 hr by Drabkin's assay relative to control; assay type: ADME, cell-based, Erythrocyte; settings: human red blood cells (erythrocytes), read-out: Activity
[6] = Hemolytic activity against human RBC at 12.5 uM after 1 hr by Drabkin's assay relative to control; assay type: ADME, cell-based, Erythrocyte; settings: human red blood cells (erythrocytes), read-out: Activity
[7] = Hemolytic activity against human RBC at 6.25 uM after 1 hr by Drabkin's assay relative to control; assay type: ADME, cell-based, Erythrocyte; settings: human red blood cells (erythrocytes), read-out: Activity
[8] = Hemolytic activity against human RBC at 25 uM after 1 hr by Drabkin's assay relative to control; assay type: ADME, cell-based, Erythrocyte; settings: human red blood cells (erythrocytes), read-out: Activity
[9] = Hemolytic activity against human RBC at 0.78 uM after 1 hr by Drabkin's assay relative to control; assay type: ADME, cell-based, Erythrocyte; settings: human red blood cells (erythrocytes), read-out: Activity

Structure (SMILES): CN1CCCN1C(=O)[C@@H]1CCCN1C(=O)N1CCCN1C(=O)[C@@H]1CCCN1C(=O)N1CCCN1C(=O)[C@@H]1CCCN1C(=O)N1CCCN1C(=O)[C@@H]1CCCN1C(=O)N1CCCN1C(=O)[C@@H]1CCCN1C(=O)N1CCCN1C(=O)[C@@H]1CCCN1C(=O)N1CCCN1C(=O)[C@@H]1CCCN1C(=O)N1CCCN1C(=O)[C@@H]1CCCN1C(=O)N1CCCN1C(=O)OCc1ccccc1
inhibition of growth at 32 µg/mL (Klebsiella pneumoniae): 3.93% | inhibition of growth at 32 µg/mL (Staphylococcus aureus): 25.1% | inhibition of growth at 32 µg/mL (Candida albicans): 3.49% | inhibition of growth at 32 µg/mL (Pseudomonas aeruginosa): -3.91% | inhibition of growth at 32 µg/mL (Escherichia coli): 3.93% | inhibition of growth at 32 µg/mL (Cryptococcus neoformans): -5.68% | inhibition of growth at 32 µg/mL (Acinetobacter baumannii): -6.74%

Structure (SMILES): CC(C)(C)OC(=O)[C@@H]1CCCN1C(=O)N1CCCN1C(=O)[C@@H]1CCCN1C(=O)N1CCCN1C(=O)[C@@H]1CCCN1C(=O)N1CCCN1C(=O)[C@@H]1CCCN1C(=O)N1CCCN1C(=O)[C@@H]1CCCN1C(=O)N1CCCN1C(=O)[C@@H]1CCCN1C(=O)N1CCCN1C(=O)[C@@H]1CCCN1C(=O)N1CCCN1C(=O)[C@@H]1CCCN1C(=O)N1CCCN1
inhibition of growth at 32 µg/mL (Klebsiella pneumoniae): 5.27% | inhibition of growth at 32 µg/mL (Staphylococcus aureus): 20.7% | inhibition of growth at 32 µg/mL (Candida albicans): 2.92% | inhibition of growth at 32 µg/mL (Pseudomonas aeruginosa): -8.18% | inhibition of growth at 32 µg/mL (Escherichia coli): 5.27% | inhibition of growth at 32 µg/mL (Cryptococcus neoformans): -3.43% | inhibition of growth at 32 µg/mL (Acinetobacter baumannii): 17.8%

Activity (Lipid bilayer): inactive
Structure (SMILES): O=CN1CCCN1C(=O)N1CCC[C@H]1C(=O)N1CCCN1C(=O)N1CCC[C@H]1C(=O)N1CCCN1C(=O)N1CCC[C@H]1C(=O)N1CCCN1C(=O)N1CCC[C@H]1C(=O)N1CCCN1C(=O)N1CCC[C@H]1C(=O)NCCO
hemolysis at 1 h, 0.39 µM [1]: 0.361% | hemolysis at 1 h, 1.56 µM [2]: -0.452% | Activity (Erythrocyte): Dose-dependent effect | hemolysis at 1 h, 3.125 µM [3]: 0.02% | hemolysis at 1 h, 50 µM [4]: -0.361% | hemolysis at 1 h, 100 µM [5]: -0.251% | hemolysis at 1 h, 12.5 µM [6]: -0.913% | hemolysis at 1 h, 6.25 µM [7]: -0.361% | hemolysis at 1 h, 25 µM [8]: 0% | hemolysis at 1 h, 0.78 µM [9]: 0.08%

Structure (SMILES): CC(C)(C)OC(=O)N1CCC[C@H]1C(=O)N1CCCN1C(=O)N1CCC[C@H]1C(=O)N1CCCN1C(=O)N1CCC[C@H]1C(=O)N1CCCN1C(=O)N1CCC[C@H]1C(=O)N1CCCN1
inhibition of growth at 32 µg/mL (Klebsiella pneumoniae): 4.51% | inhibition of growth at 32 µg/mL (Staphylococcus aureus): 28.3% | Activity (Erythrocyte): Dose-dependent effect | hemolysis at 1 h, 50 µM [4]: 0.061% | inhibition of growth at 32 µg/mL (Candida albicans): 3.56% | inhibition of growth at 32 µg/mL (Pseudomonas aeruginosa): -4.17% | hemolysis at 1 h, 100 µM [5]: 0.723% | inhibition of growth at 32 µg/mL (Escherichia coli): 4.51% | inhibition of growth at 32 µg/mL (Cryptococcus neoformans): -0.655% | inhibition of growth at 32 µg/mL (Acinetobacter baumannii): 7.37%

Structure (SMILES): O=C([C@@H]1CCCN1C(=O)N1CCCN1C(=O)[C@@H]1CCCN1C(=O)N1CCCN1C(=O)[C@@H]1CCCN1C(=O)N1CCCN1C(=O)[C@@H]1CCCN1C(=O)N1CCCN1C(=O)[C@@H]1CCCN1C(=O)N1CCCN1C(=O)[C@@H]1CCCN1C(=O)N1CCCN1C(=O)[C@@H]1CCCN1C(=O)N1CCCN1C(=O)[C@@H]1CCCN1)N1CCCN1
inhibition of growth at 32 µg/mL (Klebsiella pneumoniae): 1.9% | inhibition of growth at 32 µg/mL (Staphylococcus aureus): 22.8% | inhibition of growth at 32 µg/mL (Candida albicans): 2.38% | inhibition of growth at 32 µg/mL (Pseudomonas aeruginosa): -6.95% | inhibition of growth at 32 µg/mL (Escherichia coli): 1.9% | inhibition of growth at 32 µg/mL (Cryptococcus neoformans): -2.7% | inhibition of growth at 32 µg/mL (Acinetobacter baumannii): -4.27%

Structure (SMILES): O=C(O)[C@@H]1CCCN1C(=O)N1CCCN1C(=O)[C@@H]1CCCN1C(=O)N1CCCN1C(=O)[C@@H]1CCCN1C(=O)N1CCCN1C(=O)[C@@H]1CCCN1C(=O)N1CCCN1C(=O)OCc1ccccc1
inhibition of growth at 32 µg/mL (Klebsiella pneumoniae): 4.23% | inhibition of growth at 32 µg/mL (Staphylococcus aureus): 27% | hemolysis at 1 h, 0.39 µM [1]: 0.09% | hemolysis at 1 h, 1.56 µM [2]: 0.542% | Activity (Erythrocyte): Dose-dependent effect | hemolysis at 1 h, 3.125 µM [3]: 0.452% | hemolysis at 1 h, 50 µM [4]: 0.09% | Activity (Lipid bilayer): inactive | inhibition of growth at 32 µg/mL (Candida albicans): 3.59% | inhibition of growth at 32 µg/mL (Pseudomonas aeruginosa): -6.53% | hemolysis at 1 h, 100 µM [5]: 0.542% | inhibition of growth at 32 µg/mL (Escherichia coli): 4.23% | hemolysis at 1 h, 12.5 µM [6]: 0.09% | hemolysis at 1 h, 6.25 µM [7]: 0.452% | hemolysis at 1 h, 25 µM [8]: -0.361% | hemolysis at 1 h, 0.78 µM [9]: 0.09% | inhibition of growth at 32 µg/mL (Cryptococcus neoformans): -5.78% | inhibition of growth at 32 µg/mL (Acinetobacter baumannii): 14%
